{"source": "paper PMC5665024", "about": "(Chemical research in toxicology, 2017)", "key": {"[1]": {"target": "T1, human DNA polymerase η (pol η) (Homo sapiens, UniProt Q9Y253)", "T1 sequence (Q9Y253 1-713)": "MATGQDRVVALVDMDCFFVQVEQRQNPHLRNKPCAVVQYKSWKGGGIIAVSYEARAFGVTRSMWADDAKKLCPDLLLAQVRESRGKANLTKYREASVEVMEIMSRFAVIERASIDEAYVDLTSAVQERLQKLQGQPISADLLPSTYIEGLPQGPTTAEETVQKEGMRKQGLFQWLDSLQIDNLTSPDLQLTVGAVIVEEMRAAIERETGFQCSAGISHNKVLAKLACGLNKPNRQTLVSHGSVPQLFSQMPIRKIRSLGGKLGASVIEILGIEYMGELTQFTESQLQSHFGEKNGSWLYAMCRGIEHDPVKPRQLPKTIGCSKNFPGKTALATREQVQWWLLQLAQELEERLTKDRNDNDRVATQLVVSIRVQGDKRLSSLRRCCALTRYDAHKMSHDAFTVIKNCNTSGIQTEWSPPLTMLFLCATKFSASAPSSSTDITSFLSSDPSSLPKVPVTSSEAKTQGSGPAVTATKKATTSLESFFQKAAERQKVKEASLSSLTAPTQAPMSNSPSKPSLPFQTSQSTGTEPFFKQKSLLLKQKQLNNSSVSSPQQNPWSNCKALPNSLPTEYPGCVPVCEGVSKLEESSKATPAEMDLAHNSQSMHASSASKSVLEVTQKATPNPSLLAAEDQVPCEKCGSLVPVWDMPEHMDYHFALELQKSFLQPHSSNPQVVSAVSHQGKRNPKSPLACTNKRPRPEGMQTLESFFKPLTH", "experiment": "Steady-state primer extension assay, pol η", "assay_type": "biochemical"}, "UACC903 cells": {"tested_on": "UACC903 cells", "experiment": "MTS assay of cell proliferation, UACC903", "assay_type": "cell-based, human", "conditions": "for IC50: Homo sapiens; for −log(IC50) (95% CI): tested compound alone", "summary_of_the_method": "(§1)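 Cells grown in DMEM with 10% FBS at 37 °C and 5% CO2. Plated at 5 × 10^3 per well, grown 24 h, then exposed 24 or 72 h to test compound alone or in pairs: 10 μM bleomycin-type or 250 μM alkylating agent added to the lignan, or 10 μM lignan added to either. DMSO 0.2% final; vehicle controls. MTS/PMS for 4 h; A492; cell-free background. Triplicate; IC50 fit, 95% CI.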"}, "pol β": {"target": "pol β (Homo sapiens, UniProt P06746)", "experiment": "Presteady-state burst kinetics", "assay_type": "biochemical", "conditions": "modeling with a noncompetitive inhibition scheme (Figure S10)"}, "[2]": {"target": "human DNA polymerase β (pol β) (Homo sapiens, UniProt P06746)", "experiment": "Steady-state primer extension assay, pol β", "assay_type": "biochemical"}, "PANC1 cells": {"tested_on": "PANC1 cells", "experiment": "MTS assay of cell proliferation, PANC1", "assay_type": "cell-based, human", "conditions": "for IC50: Homo sapiens; for −log(IC50) (95% CI): tested compound alone", "summary_of_the_method": "as §1"}, "pol η binding to DNA": {"target": "T2, pol η binding to DNA (Homo sapiens, UniProt Q9Y253)", "T2 sequence (Q9Y253 1-713)": "T1 sequence (Q9Y253 1-713)", "experiment": "Polymerase–DNA interaction, electrophoretic mobility shift assay, pol η", "conditions": "native PAGE"}, "[3]": {"target": "T3, human DNA polymerase λ (pol λ) (Homo sapiens, UniProt Q9UGP5)", "T3 sequence (Q9UGP5 1-575)": "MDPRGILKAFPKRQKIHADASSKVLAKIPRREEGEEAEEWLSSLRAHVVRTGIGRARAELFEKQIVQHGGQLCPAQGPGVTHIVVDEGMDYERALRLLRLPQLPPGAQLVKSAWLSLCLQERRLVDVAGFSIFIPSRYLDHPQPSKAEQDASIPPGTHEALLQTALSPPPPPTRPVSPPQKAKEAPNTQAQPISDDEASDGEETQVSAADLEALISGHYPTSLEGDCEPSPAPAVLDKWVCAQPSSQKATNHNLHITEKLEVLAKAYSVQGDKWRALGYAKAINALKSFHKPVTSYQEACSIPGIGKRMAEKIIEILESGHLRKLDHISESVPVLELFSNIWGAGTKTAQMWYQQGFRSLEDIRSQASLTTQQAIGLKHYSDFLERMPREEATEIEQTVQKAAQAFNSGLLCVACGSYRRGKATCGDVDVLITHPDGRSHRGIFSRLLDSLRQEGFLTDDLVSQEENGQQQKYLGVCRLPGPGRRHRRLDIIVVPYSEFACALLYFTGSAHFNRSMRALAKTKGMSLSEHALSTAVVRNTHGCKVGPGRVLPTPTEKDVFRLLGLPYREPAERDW", "experiment": "Steady-state primer extension assay, pol λ", "assay_type": "biochemical"}, "pol λ binding to DNA": {"target": "T4, pol λ binding to DNA (Homo sapiens, UniProt Q9UGP5)", "T4 sequence (Q9UGP5 1-575)": "T3 sequence (Q9UGP5 1-575)", "experiment": "Polymerase–DNA interaction, electrophoretic mobility shift assay, pol λ", "conditions": "for inhibition of DNA binding to polymerase (EMSA): honokiol up to 200 μM, polymerase in excess of DNA"}, "A549 cells": {"tested_on": "A549 cells", "experiment": "MTS assay of cell proliferation, A549", "assay_type": "cell-based, human", "conditions": "A549, 24 h", "summary_of_the_method": "as §1"}, "rats": {"tested_on": "rats", "conditions": "dose of 100 mg/kg; cited from earlier work"}, "[4]": {"target": "DNA polymerase I from E. coli (Klenow fragment), Kf(exo-) (Escherichia coli, UniProt P00582, D355A/E357A)", "experiment": "Steady-state primer extension assay, Kf", "assay_type": "biochemical"}, "KF(exo-) binding to DNA": {"target": "KF(exo-) binding to DNA (Escherichia coli, UniProt P00582, D355A/E357A)", "experiment": "Polymerase–DNA interaction, electrophoretic mobility shift assay, KF", "parameters": "species or system E. coli", "conditions": "native PAGE"}, "[5]": {"experiment": "Solubility limit of honokiol in polymerase buffer", "assay_type": "physicochemical"}, "[6]": {"tested_on": "HL60 promyelocytic leukemia cells", "conditions": "mice xenografted with HL60 promyelocytic leukemia cells; cited from earlier work"}, "[7]": {"conditions": "eq 3, factor on Km/Ki, 95% confidence limits"}, "[8]": {"conditions": "eq 3, residual catalysis with HNL bound, 95% confidence limits"}}, "note": "Like-named read-outs stand apart in the source and are kept apart here."}
{"compound": "C=CCc1ccc(O)c(-c2ccc(O)c(CC=C)c2)c1", "note": "[HNL, 2-(4-hydroxy-3-prop-2-enyl-phenyl)-4-prop-2-enyl-phenol]", "values": [{"measurement": "IC50", "setting": "[1]", "value": 10, "unit": "µM"}, {"measurement": "Ki", "setting": "[1]", "value": 20, "unit": "µM"}, {"measurement": "α", "setting": "[1]; [7]", "value": "0.49 (0.12, 0.85)"}, {"measurement": "β", "setting": "[1]; [8]", "value": "0.03 (–0.10, 0.15)"}, {"measurement": "inhibition mechanism versus dCTP", "setting": "[1]; steady-state kinetic analysis", "value": "linear mixed-type noncompetitive"}, {"measurement": "IC50", "setting": "UACC903 cells; UACC-903, 24 h, read-out: −log(IC50) (95% CI), UACC903, 24 h, tested compound alone (converted)", "value": 25.1, "unit": "µM"}, {"measurement": "IC50", "setting": "UACC903 cells; UACC-903, 72 h, read-out: −log(IC50) (95% CI), UACC903, 72 h, tested compound alone (converted)", "value": 15.8, "unit": "µM"}, {"measurement": "−log(IC50) (95% CI)", "setting": "UACC903 cells; UACC903, 24 h", "value": "4.6 (4.47, 4.8)"}, {"measurement": "−log(IC50) (95% CI)", "setting": "UACC903 cells; UACC903, 72 h", "value": "4.8 (4.65, 4.9)"}, {"measurement": "honokiol off rate constant", "setting": "pol β", "value": 0.16, "unit": "s⁻¹"}, {"measurement": "IC50", "setting": "[2]", "value": 0.6, "unit": "µM"}, {"measurement": "Ki", "setting": "[2]; Ki, hyperbolic mixed-type inhibition fit (eq 3), vs dCTP, 95% confidence limits", "value": 4, "unit": "µM"}, {"measurement": "α", "setting": "[2]; [7]", "value": "0.55 (0.31, 0.79)"}, {"measurement": "β", "setting": "[2]; [8]", "value": "0.20 (0.15, 0.25)"}, {"measurement": "inhibition mechanism versus dCTP", "setting": "[2]; steady-state kinetic analysis", "value": "mixed-type noncompetitive"}, {"measurement": "IC50", "setting": "PANC1 cells; PANC-1, 24 h, read-out: −log(IC50) (95% CI), PANC1, 24 h, tested compound alone (converted)", "value": 20, "unit": "µM"}, {"measurement": "IC50", "setting": "PANC1 cells; PANC-1, 72 h, read-out: −log(IC50) (95% CI), PANC1, 72 h, tested compound alone (converted)", "value": 7.94, "unit": "µM"}, {"measurement": "−log(IC50) (95% CI)", "setting": "PANC1 cells; PANC1, 24 h", "value": "4.6 (4.5, 4.8)"}, {"measurement": "−log(IC50) (95% CI)", "setting": "PANC1 cells; PANC1, 72 h", "value": "4.8 (4.7, 4.9)"}, {"measurement": "inhibition of DNA binding to polymerase (EMSA)", "setting": "pol η binding to DNA", "value": "does not inhibit DNA binding"}, {"measurement": "IC50", "setting": "[3]", "value": 0.8, "unit": "µM"}, {"measurement": "Ki", "setting": "[3]", "value": 8.3, "unit": "µM"}, {"measurement": "α", "setting": "[3]; [7]", "value": "0.51 (0.24, 0.78)"}, {"measurement": "β", "setting": "[3]; [8]", "value": "0.07 (0.02, 0.12)"}, {"measurement": "inhibition mechanism versus dCTP", "setting": "[3]; steady-state kinetic analysis", "value": "mixed-type noncompetitive"}, {"measurement": "Ki", "setting": "pol λ binding to DNA", "value": "> 500", "unit": "µM"}, {"measurement": "inhibition of DNA binding to polymerase (EMSA)", "setting": "pol λ binding to DNA; listed as Honokiol", "value": "does not inhibit DNA binding"}, {"measurement": "inhibition of DNA binding to polymerase (EMSA)", "setting": "pol λ binding to DNA; listed as honokiol", "value": "did not inhibit the binding of the DNA to the polymerase"}, {"measurement": "−log(IC50) (95% CI)", "setting": "A549 cells; tested compound alone", "value": "4.6 (4.5, 4.8)"}, {"measurement": "IC50", "setting": "A549 cells; Homo sapiens, read-out: −log(IC50) (95% CI), A549, 24 h, tested compound alone (converted)", "value": 25.1, "unit": "µM"}, {"measurement": "toxicity and side effects in rats", "setting": "rats", "value": "nontoxic with no side effects"}, {"measurement": "IC50", "setting": "[4]", "value": 80, "unit": "µM"}, {"measurement": "Ki", "setting": "[4]", "value": 26, "unit": "µM"}, {"measurement": "α", "setting": "[4]; [7]", "value": "0.48 (0.23, 0.74)"}, {"measurement": "β", "setting": "[4]; [8]", "value": "0.16 (0.09, 0.23)"}, {"measurement": "inhibition mechanism versus dCTP", "setting": "[4]; steady-state kinetic analysis", "value": "mixed-type noncompetitive"}, {"measurement": "inhibition of DNA binding to polymerase (EMSA)", "setting": "KF(exo-) binding to DNA", "value": "does not inhibit DNA binding"}, {"measurement": "solubility", "setting": "[5]", "value": 200, "unit": "µM"}, {"measurement": "prolonging life in xenografted mice", "setting": "[6]", "value": "effective in prolonging life"}]}
